# Bioassay records from PubChem.
# Compounds with a hit are over-represented: about 1.1% of the library has one in this group of screens.
# PMI act – phosphomannose isomerase (human) activation. P34949. purified human PMI, coupled resazurin fluorescence, 20 min; active compounds read high; 1 = vehicle control, 0 substrate-free wells. activation factor at 20 µM. actives 0.005% (n = 190,000);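 active = activation factor of 2 or more at 20 µM, relative to plate controls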
# Target sequence (P34949 whole entry, looked up): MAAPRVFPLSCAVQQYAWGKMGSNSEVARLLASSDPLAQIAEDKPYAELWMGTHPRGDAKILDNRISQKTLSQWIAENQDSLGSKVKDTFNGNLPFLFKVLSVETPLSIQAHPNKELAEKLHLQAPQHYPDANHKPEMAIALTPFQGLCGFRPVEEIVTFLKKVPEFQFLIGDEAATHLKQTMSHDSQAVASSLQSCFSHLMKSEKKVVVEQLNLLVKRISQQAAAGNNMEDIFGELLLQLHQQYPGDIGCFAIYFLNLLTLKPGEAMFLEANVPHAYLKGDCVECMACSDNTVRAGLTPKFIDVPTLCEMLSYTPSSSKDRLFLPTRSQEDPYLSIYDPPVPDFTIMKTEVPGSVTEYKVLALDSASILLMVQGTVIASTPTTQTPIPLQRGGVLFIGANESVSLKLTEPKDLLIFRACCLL
# G6PDH counter – inhibits Leuconostoc G6PDH, flagging false hits in G6PDH-based assays; inhibition, % at 5 µM; actives 0.12% (n = 200,000); Purified L. mesenteroides G6PDH, diaphorase/resazurin coupled fluorescence, 45 min; in the data active = inhibition above about 50%
# Diaph act CS – activates diaphorase or chemically reduces, flagging diaphorase assay artifacts; activation factor at 20 µM; Diaphorase/resazurin coupled assay, resorufin fluorescence, 16 min; active compounds read high; 1 = vehicle wells, 0 = NADH-free wells; actives 0.005% (n = 190,000);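 active = diaphorase activity raised at least twofold by the compound at 20 µM; inactive = activation factor below 2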
#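 Material: bacterial diaphorase enzyme (C. kluyveri); amount: enzyme 0.07 U/mL final; reagent: NADH substrate 0.114 mM plus resazurin dye 0.1 mM, final; doses: single compound dose of 20 µM, 1% DMSO final; timing: 16 min enzyme reaction, ambient temperature; measured by: fluorescence of resorufin, 544 nm excitation, 590 nm emission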
# PMI act hi M6P – activators of human phosphomannose isomerase at near-saturating mannose 6-phosphate | coupled PMI enzyme assay, resazurin fluorescence, 20 min; active compounds read high; 1 = untreated enzyme, 0 = substrate-free blank | activation factor at 20 µM | actives 0.34% (n = 190,000);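 active = activation factor of 2 or more at 20 µM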
#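 Test system: human phosphomannose isomerase with PGI, G6PDH, diaphorase coupling enzymes / Doses: 20 µM compound, 1% DMSO / Times: enzyme reaction with compound 20 min at room temperature / Measured by: Diaphorase-driven resazurin-to-resorufin fluorescence, excitation 544, emission 590 nm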
# Diaphorase inh – diaphorase inhibition or chemical oxidation counter-screen; diaphorase resazurin-to-resorufin fluorescence, NADH, 16 min; bacterial (C. kluyveri) enzyme, not human; inhibition, % at 20 µM; actives 0.69% (n = 190,000); AID 1217;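 active = primary screen inhibition at 20 µM above a set limit, cut at about 50% in these data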;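 also: plate controls were DMSO with full reaction for no effect and wells lacking NADH for full effect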
#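 Test system: bacterial diaphorase enzyme (C. kluyveri); Quantity: 0.14 U/mL diaphorase, enzyme working solution; Times: reaction incubation of 16 min at room temperature; Measured by: fluorescence of resorufin formed from resazurin, Ex 544/Em 590 nm; Benchmarks: positive control minus NADH, DMSO neutral control.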
# Starred values were filed as active, the others as inactive.
SMILES,PMI act,G6PDH counter,Diaph act CS,PMI act hi M6P,Diaphorase inh
COCCNC(=O)C(c1ccc(C)cc1)N(C(=O)C(=O)NC1CCCC1)c1ccc2c(c1)OCCO2 (stereo unspecified),1.1,11.6,1.2,1,-21.3
COc1ccc(-c2nnnn2-c2ccc(F)cc2F)cc1,1.1,2.1,0.9,1.1,8.8
S=c1[nH]nc(-c2ccco2)n1/N=C/C=C/c1ccco1,1,1.6,0.4,0.8,64.0*
O=C(CN1C(=O)C2CC=CCC2C1=O)Nc1nc2ccccc2s1 (stereo unspecified),1.1,7.5,1.1,1.1,-7.8
COc1cc2[nH]c(=S)nc(NCC3CCCO3)c2cc1OC (stereo unspecified),1,1.8,0.7,1,25.6
Cc1c(NC(=O)CC(=O)Nc2c(C)n(C)n(-c3ccccc3)c2=O)c(=O)n(-c2ccccc2)n1C,0.9,10.5,0.9,0.9,9.7
Cc1ccc(N2C(=O)C(NC(=O)c3ccccc3)(C(F)(F)F)C3=C2CC(C)(C)CC3=O)cc1 (stereo unspecified),1,-2.1,0.9,0.9,11.9
S=c1[nH]ncn1/N=C/c1cccc(Oc2ccccc2)c1,0.8,7.8,0.2,0.9,85.0*
Cc1c(Cc2ccccc2)c(=O)oc2c(O)c(O)ccc12,0.2,39.7,0.3,0.3,72.7*
COCc1cc(CN2CCCC2)c(O)c2ncccc12,0.6,43.0,0.6,0.6,44.0
CCCCn1c(SCC(=O)Nc2cc(C(F)(F)F)ccc2Cl)nnc1C(CC)N(C)C (stereo unspecified),1,1.1,0.9,1,9.9
CCOC(=O)C(NCc1ccc(F)cc1)(NC(=O)c1ccccc1)C(F)(F)F (stereo unspecified),1.1,7.6,1.1,1.1,-13.1
O=C(C1=C[C@H](c2ccc(C(F)(F)F)cc2)C[C@H](OCc2ccc(CO)cc2)O1)N1CCCCCCC1,0.8,13.1,0.5,0.8,50.5*
COc1ccc(CN2C(=O)CC(C(=O)NCCc3ccc(S(N)(=O)=O)cc3)SC2=Nc2ccccc2)cc1 (stereo unspecified),0.9,-2.5,1,0.9,3.1
CC(C)(C)NC(=O)COc1ccccc1C#N,1,0.3,0.9,1,5.4
COc1ccccc1NC(=O)c1cc(C)nc2ccccc12,1,2.6,0.4,1.1,63.0*
Cc1cccc2sc(NNC(=O)c3ccc(S(=O)(=O)N4CCc5ccccc5C4)cc3)nc12,1.7,4.3,1,2.1*,-4.0
O=C(Oc1ccc([N+](=O)[O-])cc1)c1cncc(Br)c1,1.1,0.6,0.9,1.1,5.5
Nc1ccc(C(=O)N/N=C/c2sc(N3CCOCC3)nc2-c2ccccc2)cc1,1.1,-0.8,0.9,1.2,13.7
O=C(O)c1cccc(N/N=C/C2=C(Cl)c3cc(Cl)ccc3SC2)c1,1.7,4.2,0.8,2.5*,16.8
Cn1c(Cc2ccccc2)nnc1SCc1cc(=O)n2ccsc2n1,1.1,14.2,1,1.1,4.4
Nc1ccc(N2CCCCC2)c2nonc12,0.6,53.6*,0.7,0.3,29.7
CN(C)C=Nc1c(Br)cc(Br)c2nonc12,0.3,43.8,0.4,0.3,62.0*
CCOC(=O)C1=C(O)c2ccccc2C(=O)/C1=C\c1ccc(C)cc1,1.3,50.9*,0.5,0.9,48.6
Cn1cnc2c(=O)[nH]cc([N+](=O)[O-])c21,0.9,1.8,0.9,0.6,14.2
SMILES,PMI act,G6PDH counter,Diaph act CS,PMI act hi M6P,Diaphorase inh
O=C1CC(N2CCN(c3ccc(F)cc3)CC2)C(=O)N1c1ccc2c(c1)OCO2 (stereo unspecified),0.8,8.7,0.9,0.8,5.7
Cc1c(NC(=O)CSc2ccccc2F)c(=O)n(-c2ccccc2)n1C,0.1,0.7,0.5,1,50.1*
COc1ccc2c(c1)cc(C)c1nnc(SCC(=O)N3CCN(C(=O)c4ccco4)CC3)n12,1,5.6,0.7,0.9,28.3
COc1cc(CNc2ccc3c(c2)CCC3)cc(OC)c1O,0.6,-42.4,0.4,0.7,56.0*
NC(=S)n1[nH]c(-c2ccc([N+](=O)[O-])cc2)c(N=Nc2cccc([N+](=O)[O-])c2)c1=O,0.9,0.1,0.2,1,79.4*
CCn1c(SCC(=O)c2ccc(O)c(O)c2)nnc1-c1ccc(C)cc1,0.6,-0.3,0.4,0.9,56.0*
COCCCNC(=S)NCCCNc1nc2cc3c(cc2cc1C#N)OCO3,1.4,-35.1,0.9,2.1*,12.7
O=C(CSc1cccc[n+]1[O-])Nc1ccc2c(c1)OCO2,1.1,1.5,1,1,-1.6
O=C(COC(=O)CCc1ccccc1)NC12CC3CC(CC(C3)C1)C2,0.9,2.8,0.3,0.9,71.2*
CC(=O)Nc1ccc2sccc2c1,1,3.2,0.9,1,14.3
O=C(CC(=O)NN=C1CCCCCC1)NCc1cccnc1,1.1,2.3,1,1.1,-2.3
CCOC(=O)c1c2ccc(OCC(=O)N/N=C/c3ccccc3C(F)(F)F)cc2n2ccccc12,0.4,38.4,0.5,0.4,51.6*
O=C(NCc1ccco1)c1cnn2c(C(F)(F)F)cc(-c3cccs3)nc12,1,8.7,0.4,1,57.9*
CCOc1ccc(C(Nc2cccnc2)c2cc(Cl)c3cccnc3c2O)cc1 (stereo unspecified),0.8,27.6,0.7,0.3,29.8
CCCCCCN1Cc2ccccc2C1,0.9,4.0,0.9,0.9,7.8
COc1ccc(-c2csc(NC(=O)c3ccccc3NS(=O)(=O)c3ccc(F)c(F)c3)n2)cc1,0.9,2.7,0.5,0.9,53.4*
Cc1ncoc1C(=O)N1CCCC(C(=O)c2ccc(C(F)(F)F)cc2)C1 (stereo unspecified),1,6.1,1,1.1,0.0
O=C(OCc1ccccc1)N1CCCC1/C=C/CN1CCOCC1 (stereo unspecified),1,4.1,1,1.1,-1.1
Cc1c(Br)c(=O)oc2c(Br)c(O)c(O)cc12,0.9,26.0,0.2,1.3,75.4*
N#CC1=C(N)SC(N)=C(C#N)C1CCC1CCCCC1,1,-3.1,0.5,1.2,53.6*
Cc1cc(C)c(NC(=O)COC(=O)/C=C/c2cccs2)c(C)c1,0.9,2.4,0.9,0.9,9.6
CCOc1ccccc1N1CCN(Cc2cccc(OC)c2O)CC1,0.9,-2.7,0.9,1,10.2
